Test results reported in ChEMBL document CHEMBL1125528, “Synthesis and pharmacological evaluation of enantiomerically pure 4-deoxy-4-fluoromuscarines” (J Med Chem, 1992).

Key:
[1] = molecular target: Muscarinic acetylcholine receptor M3 (Cavia porcellus) (UniProt Q8VH26); assay: In vitro potency at muscarinic M3 receptors of guinea pig ileum.; type: functional, tissue-based
[2] = molecular target: Muscarinic acetylcholine receptor M3 (Cavia porcellus) (UniProt Q8VH26); assay: In vitro potency at muscarinic M3 receptors of guinea pig bladder relative to muscarine..; type: functional
[3] = molecular target: T1, Muscarinic acetylcholine receptor M2 (Homo sapiens) (UniProt P08172); assay: In vitro potency at muscarinic M2 receptors of guinea pig heart relative to muscarine.; type: functional; settings: Cavia porcellus; target entry is the homologue from another species
T1 sequence (whole entry): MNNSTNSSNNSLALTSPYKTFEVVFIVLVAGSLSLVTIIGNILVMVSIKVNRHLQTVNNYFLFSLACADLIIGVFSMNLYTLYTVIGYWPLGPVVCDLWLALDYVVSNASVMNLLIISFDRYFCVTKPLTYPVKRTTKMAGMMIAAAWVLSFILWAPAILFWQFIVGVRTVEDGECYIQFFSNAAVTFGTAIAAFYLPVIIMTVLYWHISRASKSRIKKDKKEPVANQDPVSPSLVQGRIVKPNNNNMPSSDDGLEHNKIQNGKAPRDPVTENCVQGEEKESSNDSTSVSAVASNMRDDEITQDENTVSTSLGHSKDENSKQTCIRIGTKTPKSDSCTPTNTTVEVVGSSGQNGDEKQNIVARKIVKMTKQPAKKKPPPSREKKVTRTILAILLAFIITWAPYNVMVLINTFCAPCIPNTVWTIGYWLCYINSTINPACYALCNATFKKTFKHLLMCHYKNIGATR

[4] = molecular target: T1, Muscarinic acetylcholine receptor M2 (Homo sapiens); assay: In vitro potency at muscarinic M2 receptors of guinea pig heart(atria force).; type: functional; settings: Cavia porcellus; target entry is the homologue from another species
[5] = molecular target: Muscarinic acetylcholine receptor M3 (Cavia porcellus) (UniProt Q8VH26); assay: In vitro potency at muscarinic M3 receptors of guinea pig bladder.; type: functional
Procedure, shortened: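 Guinea pig bladder longitudinal strip (2 mm wide, urethra to apex) in ileum PSS at 37 °C with isometric recording; 30 min equilibration, then the ileum protocol.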

[6] = molecular target: Muscarinic acetylcholine receptor M3 (Cavia porcellus) (UniProt Q8VH26); assay: % receptor occupied at ED50 on guinea pig bladder
[7] = molecular target: Muscarinic acetylcholine receptor M3 (Cavia porcellus) (UniProt Q8VH26); assay: % receptor occupied at ED50 on guinea pig ileum; type: tissue-based
[8] = molecular target: Muscarinic acetylcholine receptor M3 (Cavia porcellus) (UniProt Q8VH26); assay: Affinity for muscarinic receptors in guinea pig ileum relative to muscarine.; type: tissue-based
[9] = molecular target: Muscarinic acetylcholine receptor M3 (Cavia porcellus) (UniProt Q8VH26); assay: Efficacy for muscarinic receptors in guinea pig ileum relative to muscarine.; type: functional, tissue-based
[10] = molecular target: T1, Muscarinic acetylcholine receptor M2 (Homo sapiens); assay: Dissociation constant at guinea pig heart(atria rate).; type: functional; settings: Cavia porcellus; target entry is the homologue from another species
[11] = molecular target: T1, Muscarinic acetylcholine receptor M2 (Homo sapiens); assay: Potency at cardiac M2 receptors mediating bradycardia to decrease the heart rate in pithed rat; type: functional, tissue-based
Procedure, shortened: (§1)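 Pithed rats, artificially respired at 60 cycles/min, 1 mL/100 g, with heparin 150 IU/kg iv, at about 37 °C. Heart rate came from the carotid pressure pulse after at least 30 min stabilisation. Agonists in 0.9% saline were given iv at 0.1 mL/100 g, one curve per preparation. ED50 was read graphically. Antagonists (pirenzepine 50 µg/kg, methoctramine 300 µg/kg iv) were given 20 min beforehand.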

[12] = molecular target: Muscarinic acetylcholine receptor M3 (Cavia porcellus) (UniProt Q8VH26); assay: Dissociation constant at muscarinic M3 receptors of guinea pig ileum.; type: tissue-based
[13] = molecular target: T1, Muscarinic acetylcholine receptor M2 (Homo sapiens); assay: Affinity for muscarinic receptors in guinea pig heart(atria rate) relative to muscarine.; settings: Cavia porcellus; target entry is the homologue from another species
[14] = molecular target: T1, Muscarinic acetylcholine receptor M2 (Homo sapiens); assay: % receptor occupied at ED50 on guinea pig heart(atria force); settings: Cavia porcellus; target entry is the homologue from another species
[15] = molecular target: T1, Muscarinic acetylcholine receptor M2 (Homo sapiens); assay: % receptor occupied at ED50 on guinea pig heart(atria rate); settings: Cavia porcellus; target entry is the homologue from another species
[16] = molecular target: T2, Muscarinic acetylcholine receptor M1 (Homo sapiens) (UniProt P11229); assay: Potency at ganglionic M1 receptors mediating tachycardia to increase the heart rate in pithed rat; type: functional, tissue-based; procedure, shortened: as §1
T2 sequence (whole entry): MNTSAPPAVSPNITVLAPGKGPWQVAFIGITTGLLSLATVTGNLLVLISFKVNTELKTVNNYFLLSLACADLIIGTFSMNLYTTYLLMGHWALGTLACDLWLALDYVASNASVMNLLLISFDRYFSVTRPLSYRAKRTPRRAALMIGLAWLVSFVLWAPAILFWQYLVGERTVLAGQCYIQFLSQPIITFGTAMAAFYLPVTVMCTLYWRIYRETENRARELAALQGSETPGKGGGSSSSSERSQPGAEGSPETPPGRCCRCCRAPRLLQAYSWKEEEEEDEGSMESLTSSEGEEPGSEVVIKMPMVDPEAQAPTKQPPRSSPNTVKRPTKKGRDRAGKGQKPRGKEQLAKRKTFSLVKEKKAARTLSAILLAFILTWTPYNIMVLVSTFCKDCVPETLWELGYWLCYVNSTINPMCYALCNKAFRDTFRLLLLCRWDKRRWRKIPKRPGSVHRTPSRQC

[17] = molecular target: T1, Muscarinic acetylcholine receptor M2 (Homo sapiens); assay: In vitro potency at muscarinic M2 receptors of guinea pig heart(atria rate).; type: functional; settings: Cavia porcellus; target entry is the homologue from another species
[18] = molecular target: T1, Muscarinic acetylcholine receptor M2 (Homo sapiens); assay: Dissociation constant at guinea pig heart(atria force).; type: functional; settings: Cavia porcellus; target entry is the homologue from another species
[19] = molecular target: T1, Muscarinic acetylcholine receptor M2 (Homo sapiens); assay: Affinity for muscarinic receptors in guinea pig heart(atria force) relative to muscarine.; settings: Cavia porcellus; target entry is the homologue from another species
[20] = molecular target: T1, Muscarinic acetylcholine receptor M2 (Homo sapiens); assay: Efficacy for muscarinic receptors in guinea pig heart(atria force relative to muscarine.; type: functional; settings: Cavia porcellus; target entry is the homologue from another species
[21] = molecular target: Muscarinic acetylcholine receptor M3 (Cavia porcellus) (UniProt Q8VH26); assay: Dissociation constant at muscarinic M3 receptors of guinea pig bladder.
[22] = molecular target: Muscarinic acetylcholine receptor M3 (Cavia porcellus) (UniProt Q8VH26); assay: In vitro potency at muscarinic M3 receptors of guinea pig ileum relative to muscarine..; type: functional, tissue-based
[23] = molecular target: Muscarinic acetylcholine receptor M3 (Cavia porcellus) (UniProt Q8VH26); assay: Affinity for muscarinic receptors in guinea pig bladder relative to muscarine.
[24] = molecular target: T1, Muscarinic acetylcholine receptor M2 (Homo sapiens); assay: Efficacy for muscarinic receptors in guinea pig heart(atria rate) relative to muscarine.; type: functional; settings: Cavia porcellus; target entry is the homologue from another species
[25] = molecular target: Muscarinic acetylcholine receptor M3 (Cavia porcellus) (UniProt Q8VH26); assay: Efficacy for muscarinic receptors in guinea pig bladder relative to muscarine.; type: functional
[26] = molecular target: Muscarinic acetylcholine receptor M3 (Cavia porcellus) (UniProt Q8VH26); assay: % muscarinic acetylcholine receptor M3 occupied at ED50 on guinea pig bladder
[27] = molecular target: Muscarinic acetylcholine receptor M3 (Cavia porcellus) (UniProt Q8VH26); assay: % muscarinic acetylcholine receptor M3 occupied at ED50 on guinea pig ileum; type: tissue-based
[28] = molecular target: Muscarinic acetylcholine receptor M3 (Cavia porcellus) (UniProt Q8VH26); settings: Ileum
[29] = molecular target: Muscarinic acetylcholine receptor M3 (Cavia porcellus) (UniProt Q8VH26); settings: Ileum; remark: listed apart in the source
[30] = molecular target: Muscarinic acetylcholine receptor M3 (Cavia porcellus) (UniProt Q8VH26); settings: Ileum; remark: listed apart in the source

Muscarinic acetylcholine receptor M3 (Cavia porcellus), sequence (Q8VH26 1-587): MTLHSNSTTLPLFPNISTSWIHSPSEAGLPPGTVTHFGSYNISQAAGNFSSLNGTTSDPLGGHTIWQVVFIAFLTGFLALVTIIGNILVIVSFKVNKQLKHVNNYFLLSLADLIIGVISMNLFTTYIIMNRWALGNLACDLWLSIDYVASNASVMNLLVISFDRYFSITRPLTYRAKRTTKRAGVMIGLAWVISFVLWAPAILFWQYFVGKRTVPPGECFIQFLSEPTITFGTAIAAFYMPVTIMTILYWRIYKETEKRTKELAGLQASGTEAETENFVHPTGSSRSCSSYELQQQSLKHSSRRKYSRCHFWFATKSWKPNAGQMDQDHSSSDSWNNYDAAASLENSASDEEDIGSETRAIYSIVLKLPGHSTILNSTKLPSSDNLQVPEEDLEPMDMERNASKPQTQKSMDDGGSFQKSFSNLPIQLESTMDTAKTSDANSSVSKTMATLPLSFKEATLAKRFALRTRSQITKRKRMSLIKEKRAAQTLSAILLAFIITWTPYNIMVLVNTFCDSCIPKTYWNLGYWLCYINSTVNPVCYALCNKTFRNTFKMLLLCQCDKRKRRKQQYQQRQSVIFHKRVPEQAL

C[C@@H]1O[C@@H](C[N+](C)(C)C)C[C@@H]1F
-Log ED50 [1]: 4.64
Intrinsic activity [2]: 0.52
Intrinsic activity [3]: 0.72
-Log ED50 [4]: 4.07
-Log ED50 [5]: 3.92

C[C@@H]1O[C@H](C[N+](C)(C)C)C[C@@H]1F
-Log ED50 [1]: 5.02
Intrinsic activity [2]: 0.76
Intrinsic activity [3]: 0.76
-Log ED50 [4]: 4.43
-Log ED50 [5]: 3.74

C[C@@H]1O[C@H](C[N+](C)(C)C)C[C@H]1F
PD2 [1]: 7.36
Intrinsic activity [2]: 0.88
Receptor occupied [6]: 5.11%
Receptor occupied [7]: 2.24%
Relative affinity [8]: 0.59
Relative efficacy [9]: 2.96
-Log KD [10]: 5.77
ED50 [11]: 0.0235 mg/kg
-Log KD [12]: 5.72
Intrinsic activity [3]: 0.98
Relative affinity [13]: 14.5
Receptor occupied [14]: 0.86%
Receptor occupied [15]: 7.36%
ED50 [16]: 0.0045 mg/kg
-Log ED50 [17]: 6.87
-Log KD [18]: 4.67
Relative affinity [19]: 0.93
Relative efficacy [20]: 1.17
-Log KD [21]: 4.39
Intrinsic activity [22]: 0.95
Relative affinity [23]: 0.59
PD2 [4]: 6.73
PD2 [5]: 5.66
Relative efficacy [24]: 0.21
Relative efficacy [25]: 1.54

C[C@@H]1O[C@@H](C[N+](C)(C)C)C[C@H]1F
-Log ED50 [1]: 5.93
Intrinsic activity [2]: 0.74
Intrinsic activity [3]: 0.97
-Log ED50 [4]: 5.59
-Log ED50 [5]: 4.45

C[C@@H]1O[C@H](C[N+](C)(C)C)C[C@H]1O (racemic)
Receptor occupied [26]: 7.85%
Receptor occupied [27]: 6.62%
PD2 [28]: 7.1
-Log KD [29]: 5.95
PD2 [30]: 5.69
